Results: ChEMBL document CHEMBL4765333, “Novel NO-releasing scopoletin derivatives induce cell death via mitochondrial apoptosis pathway and cell cycle arrest” (Eur J Med Chem, 2020)
The source made the active and inactive calls. The calls are words filed in the database; no cut-off is given here.

How the values were obtained:
[1] = test system: MDA-MB-231; experiment: Induction of cell cycle arrest in human MDA-MB-231 cells assessed as accumulation at G0/G1 phase at 2 uM measured after 24 hrs by propidium iodide staining based flow cytometric method (reference value: 45.71%); format: functional
[2] = test system: MDA-MB-231; experiment: Induction of mitochondrial membrane potential depolarization in human MDA-MB-231 cells assessed as proportion of cells with hyperpolarized MMP at 1 uM incubated for 18 hrs by JC-1 staining based flow cytometry (reference value: 98.4%); format: functional
[3] = test system: MDA-MB-231; experiment: Induction of cell cycle arrest in human MDA-MB-231 cells assessed as accumulation at G0/G1 phase at 1.5 uM measured after 24 hrs by propidium iodide staining based flow cytometric method (reference value: 45.71%); format: functional
[4] = test system: MDA-MB-231; experiment: Induction of cell cycle arrest in human MDA-MB-231 cells assessed as accumulation at S phase at 1 uM measured after 24 hrs by propidium iodide staining based flow cytometric method (reference value: 36.25%); format: functional
[5] = test system: L02; experiment: Cytotoxicity against human L02 cells assessed as reduction in cell viability measured after 48 hrs by MTT assay; format: cell-based; settings: L02, 48 h
Summary of the method: (§1)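 Cells seeded at ~5,000/well, grown 24 h to partial monolayer, then exposed 48 h at 37°C, 5% CO2 to 0.5, 1, 2, 4, 10 and 20 µM (DMSO ≤0.1%). MTT final 0.5 mg/ml for 4 h, formazan dissolved in DMSO, A570. Survival expressed as % of untreated control; IC50 from dose-response curves; three independent experiments. MDA-MB-231, MCF-7, HepG2 in DMEM; A549 and LO-2 in RPMI-1640; 10% FBS.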

[6] = test system: MDA-MB-231; experiment: Induction of apoptosis in human MDA-MB-231 cells assessed as increase in cleaved PARP protein expression incubated for 8 hrs by Western blot analysis; format: functional, cell-based; settings: dose 1.5-6 µM
Summary of the method: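 MDA-MB-231 cells (8×10^5 per 60 mm dish) attached 24 h, then exposed 8 h to 1.5, 3 or 6 µM, DMSO as control. Lysates quantified by BCA; 30 µg protein run on 4–20% SDS-PAGE, transferred to PVDF, probed for Bcl-2, Bax, Bad, cleaved caspase-9, cleaved caspase-3 and PARP, with ECL detection. Densitometric relative levels; three experiments.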

[7] = test system: MDA-MB-231; experiment: Antiproliferative activity against human MDA-MB-231 cells assessed as inhibition of cell proliferation rate at 4 uM pretreated with 40 uM NO scavenger, hemoglobin for 2 hrs followed by addition of compound and measured after 48 hrs by MTT assay; format: functional
Summary of the method: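 MDA-MB-231 cells pretreated 2 h with the NO scavenger hemoglobin (2.5, 5, 10, 20, 40 µM), then given compound at 4 µM for a further 48 h. Inhibition rate read by MTT assay; mean ± SD, n = 3.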

[8] = test system: MDA-MB-231; experiment: Induction of mitochondrial membrane potential depolarization in human MDA-MB-231 cells assessed as proportion of cells with depolarized MMP at 1.5 uM incubated for 18 hrs by JC-1 staining based flow cytometry (reference value: 0.72%); format: functional
[9] = test system: MDA-MB-231; experiment: Induction of apoptosis in human MDA-MB-231 cells assessed as early apoptotic cells at 1 uM after 24 hrs by Annexin V/propidium iodide based flow cytometric analysis (reference value: 0.94%); format: functional
Summary of the method: (§2)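 MDA-MB-231 cells (2×10^5/well) attached 24 h, then treated 24 h with 1, 1.5, 2 or 3 µM, DMSO as control. Cells harvested, PBS-washed, resuspended in binding buffer, stained with Annexin V and PI for 30 min at 37°C in the dark, and analysed by flow cytometry for quadrant percentages; three experiments.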

[10] = test system: MDA-MB-231; experiment: Induction of apoptosis in human MDA-MB-231 cells assessed as late apoptotic cells at 2 uM after 24 hrs by Annexin V/propidium iodide based flow cytometric analysis (reference value: 0.038%); format: functional; summary of the method: as §2
[11] = test system: HepG2; experiment: Anticancer activity against human HepG2 cells assessed as inhibition of cell proliferation measured after 48 hrs by MTT assay; format: functional, cell-based; settings: HepG2, 48 h; summary of the method: as §1
[12] = test system: MDA-MB-231; experiment: Induction of cell cycle arrest in human MDA-MB-231 cells assessed as accumulation at G2/M phase at 1.5 uM measured after 24 hrs by propidium iodide staining based flow cytometric method (reference value: 18.55%); format: functional
[13] = Induction of intracellular reactive oxygen species generation in human MDA-MB-231 cells assessed as proportion of FL1-H positive cells at 2 uM pretreated with ROS scavenger, NAC for 2 hrs prior to incubation with compound and measured after 24 hrs by DCFH-DA staining based flow cytometry analysis (reference value: 47.8%); format: functional, MDA-MB-23
Summary of the method: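 MDA-MB-231 seeded at 2×10^5 cells/well, grown 24 h, pretreated with NAC (2.5 mM) for 2 h, then given 2 µM compound for 24 h. Cells loaded with DCFH-DA 30 min at 37°C in the dark, washed in PBS, resuspended in serum-free medium and read by flow cytometry; three independent experiments.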

[14] = test system: MDA-MB-231; experiment: Induction of apoptosis in human MDA-MB-231 cells after 24 hrs by Hoechst33342 staining based fluorescence inverted microscopic analysis; format: functional, cell-based; settings: dose 0.5-1.5 µM
Summary of the method: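 MDA-MB-231 cells (5×10^4/well) attached 24 h, then treated 24 h with 0.5, 1 or 1.5 µM (DMSO vehicle control). Stained with Hoechst 33342 at 10 µg/ml for 5 min at 37°C in the dark, washed with PBS, and examined by inverted fluorescence microscopy for apoptotic nuclear morphology.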

[15] = Induction of intracellular reactive oxygen species generation in human MDA-MB-231 cells assessed as proportion of FL1-H negative cells at 1 uM measured after 24 hrs by DCFH-DA staining based flow cytometry analysis (reference value: 52.2%); format: functional, MDA-MB-23
[16] = test system: MDA-MB-231; experiment: Antiproliferative activity in human MDA-MB-231 cells assessed as inhibition of cell viability at 1.5 to 3 uM pretreated with 20 uM apoptosis inhibitor, Z-VAD-FMK followed by addition of compound and measured after 48 hrs by MTT assay; format: functional, cell-based; settings: dose 1.5-3 µM
Summary of the method: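 MDA-MB-231 cells pretreated 1 h with necrostatin-1 (10 µM) or Z-VAD-FMK (20 µM), then exposed to compound at 1.5, 2 and 3 µM for another 48 h. Inhibition rates by MTT; inhibitors alone also tested 48 h for viability. Mean ± SD, n = 3.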

[17] = test system: MDA-MB-231; experiment: Induction of apoptosis in human MDA-MB-231 cells assessed as necrotic cells at 3 uM after 24 hrs by Annexin V/propidium iodide based flow cytometric analysis (reference value: 0.019%); format: functional; summary of the method: as §2
[18] = test system: MDA-MB-231; experiment: Inhibition of colony formation in human MDA-MB-231 cells assessed as fewer and smaller colonies at 0.5 to 1 uM incubated for 24 hrs followed by culturing in fresh medium for 10 days by crystal violet staining based assay; format: functional, cell-based; settings: dose 0.5-1 µM
Summary of the method: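 MDA-MB-231 seeded at 1.5×10^3 cells/well, 24 h attachment, then 24 h exposure to compound (0.25, 0.5, 1 µM) or DMSO; fresh medium for a further 10 days. Fixed in 4% paraformaldehyde 0.5 h at 4°C, crystal violet stained, dye dissolved in DMSO and absorbance read at 590 nm; performed three times.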

[19] = Anticancer activity against human MDA-MB-231 cells assessed as inhibition of cell proliferation measured after 48 hrs by MTT assay; format: functional, cell-based; settings: MDA-MB-23, 48 h; summary of the method: as §1
[20] = test system: MDA-MB-231; experiment: Induction of mitochondrial membrane potential depolarization in human MDA-MB-231 cells assessed as proportion of cells with hyperpolarized MMP at 1.5 uM incubated for 18 hrs by JC-1 staining based flow cytometry (reference value: 98.4%); format: functional

Structure (SMILES): COc1cc2cc(N)c(=O)oc2cc1OCCCOc1no[n+]([O-])c1S(=O)(=O)c1ccccc1
- Activity [1]: 38.05%
- Activity [2]: 93.2%
- Activity [3]: 41.85%
- Activity [4]: 28.05%
- IC50 [5]: 9.16 µM
- Activity [6]: Dose-dependent effect
- inhibition at 4 µM [7]: 39.5%
- Activity [8]: 17.7%
- Activity [9]: 3.75%
- Activity [10]: 15.8%
- IC50 [11]: 2.81 µM
- Activity [12]: 30.11%
- Activity [13]: 51%
- Activity [14]: Dose-dependent effect
- Activity [15]: 35%
- Activity [16]: inactive
- Activity [17]: 0.31%
- inhibition [18]: Active
- IC50 [19]: 1.23 µM
- Activity [20]: 81.4%
